ChEMBL document CHEMBL1955761, “Privileged scaffolds or promiscuous binders: a comparative study on rhodanines and related heterocycles in medicinal chemistry” (J Med Chem, 2012)
Active and inactive are the calls of the source.

What was measured:
[1] = system: Dengue virus; assay: Inhibition of Dengue virus NS2B-NS3 protease using Abz-NleKRRS-3-(NO2)Y as substrate at 50 uM preincubated for 15 mins measured every sec for 15 mins by fluorimetric analysis
[2] = system: Escherichia coli; assay: Inhibition of Escherichia coli MetAP at 10 uM after 15 mins by fluorescence analysis
[3] = target: Prothrombin (Bos taurus) (UniProt P00735); assay: Inhibition of bovine plasma thrombin using Boc-Val-Pro-Arg-AMC as substrate at 25 uM preincubated for 15 mins measured after 10 mins by fluorimetric assay
How it was run: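 Purchased bovine plasma thrombin at 10 nM final, preincubated 15 min with 25 μM inhibitor; reaction started with 50 μM substrate. Buffer 50 mM Tris-HCl pH 7.5, 150 mM NaCl, 0.05% Tween 20. Triplicate, averaged.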

[4] = system: Escherichia coli; assay: Inhibition of Escherichia coli MurA using PEP as substrate assessed as inorganic phosphate release at 25 uM preincubated for 10 mins measured after 60 mins […]

Structure (SMILES)	inhibition [1]	inhibition [2]	inhibition [3]	inhibition [4]
C/C(=C1/SC(=O)NC1=O)c1ccc2ccccc2c1	30%	12%	20%	inactive
O=C1NC(=O)/C(=C/c2ccc(O)cc2)N1	26%	inactive	14%	inactive
O=C1NC(=O)/C(=C/c2c[nH]c3ccccc23)S1	26%	10%	23%	inactive
CC(=O)N1C(=S)NC(=O)[C@H]1Cc1ccccc1	inactive	inactive	inactive	15%
Nc1ccc(/C=C2\SC(=S)NC2=O)cc1	inactive	inactive	11%	inactive
O=C1NC(=S)S/C1=C\c1ccc(Br)s1	50%	inactive	22%	21%
O=C1NC(=S)NC1=C(c1ccccc1)c1ccccc1	inactive	24%	inactive	inactive
O=C1CSC(=O)N1	13%	inactive	inactive	inactive
O=C1CSC(=S)N1	14%	inactive	inactive	inactive
CC(=O)N1C(=S)NC(=O)[C@@H]1CC(C)C	inactive	13%	inactive	inactive

Continued, values first:

inhibition [1]	inhibition [2]	inhibition [3]	inhibition [4]	Structure (SMILES)
16%	inactive	25%	38%	O=C1NC(=O)/C(=C/c2ccc(Cl)s2)N1
16%	13%	23%	inactive	COc1ccc(/C=C2\SC(=O)NC2=O)cc1OC
33%	15%	10%	inactive	C/C(=C1/NC(=S)NC1=O)c1ccc2ccccc2c1
inactive	13%	inactive	11%	O=C1NC(=S)N[C@H]1Cc1c[nH]c2ccccc12
inactive	22%	inactive	inactive	O=C1NC(=O)[C@H](Cc2ccccc2)N1
